Jurkat NFkB inh: inhibitors of induced NF-kB luciferase reporter, primary screen, TCR NF-kB activation inhibitor project, cell-based, luminescence, uHTS; Jurkat, PMA/ionomycin-induced NF-kB luciferase reporter; inhibition, % at 4 µM; 330,000 compounds, 0.53% hits; in the data active = inhibition above about 50%
HSF1 inhib: HSF1 inhibitors in luciferase reporter cells, primary screen, cell-based, NIH3T3, luminescence; 300,000 compounds, 0.77% hits; NIH3T3-HGL HSE-luciferase, MG132-induced, luminescence 8 h; stronger effect = lower value; AID 2098, 2009; activity change, negative = inhibition, % at 7.5 µM (by protocol);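 active = more than half of replicate wells show activity change below -50%, luminescence cut by over half; inconclusive = some wells, but at most half, below -50%; inactive = no replicate well below -50%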;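 also: luciferase reports HSF-1 transcriptional activity via heat shock element; 0% = median of DMSO wells and -100% = zero luminescence signal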
GPR7 antag: GPR7 receptor antagonists, primary screen, cell-based, fluorescence, single concentration. Neuropeptides B/W receptor type 1 (Homo sapiens), P48145. inhibition, % at 4.4 µM. AID 1861, 2009. 290,000 compounds, 1.1% hits. GPR7-expressing cells, fluorescence antagonist assay; in the data active = inhibition above about 16%, passing the limit was not always enough;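 also: cells stimulated with the agonist NPW; 0% = agonist with vehicle and 100% = vehicle without agonist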
Target sequence (P48145 whole entry, looked up): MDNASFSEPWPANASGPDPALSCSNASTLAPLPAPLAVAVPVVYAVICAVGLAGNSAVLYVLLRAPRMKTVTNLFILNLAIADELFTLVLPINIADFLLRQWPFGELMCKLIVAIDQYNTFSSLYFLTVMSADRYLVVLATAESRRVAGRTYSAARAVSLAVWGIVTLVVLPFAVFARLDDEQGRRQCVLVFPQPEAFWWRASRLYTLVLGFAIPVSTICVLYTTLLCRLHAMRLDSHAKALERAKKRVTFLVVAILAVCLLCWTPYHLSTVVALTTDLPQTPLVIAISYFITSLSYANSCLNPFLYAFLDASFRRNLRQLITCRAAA
HSF-1 act: HSF-1 activators, primary screen, NIH3T3-HGL cells, MG132 stress, luminescence, single point | AID 504408, 2011 | activation, % at 9 µM | NIH3T3-HGL HSF-1 luciferase reporter, 8 h; 100% = twice DMSO control signal | 300,000 compounds, 1.7% hits;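 active = mean replicate activation of at least 50% with a set share of replicates each reaching 50%; inconclusive = only one of those two conditions met; inactive = mean below 50% and too few replicates reaching it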;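 also: 0% = median of the neutral control wells and 100% = twice that signal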
697 NFkB inh: inhibitors of PMA/ionomycin-induced NF-kB reporter, 697 cells, primary screen, B-cell NF-kB inhibitor project, cell-based, luminescence, uHTS | 697 B-cell NF-kB luciferase reporter, 16 h | inhibition, % at 4 µM | 330,000 compounds, 0.33% hits; in the data active = inhibition above about 35%
T cruzi repl: inhibitors of intracellular T. cruzi growth, primary screen, luminescence, NIH3T3 host cells | 300,000 compounds, 1.4% hits | T. cruzi beta-gal in NIH3T3, 90 h | AID 1885, 2009 | inhibition, % (test concentration not listed);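 active = mean inhibition across valid replicates above about 55%, limit read from the data; inconclusive = mean below that limit but half or more replicates reach it; inactive = mean below it, under half of replicates reach it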;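 also: signal also drops with host cell toxicity which is not excluded here; 0% = plate median of DMSO wells and 100% = zero luminescence signal; higher percent means less beta-gal luminescence so fewer parasites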
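Read-out: Parasite load inhibition, % | Test system: Mouse NIH/3T3 fibroblasts infected with β-gal-expressing T. cruzi Tulahuen C4 | Amount: 5,000 cells/well | Medium: DMEM, 2% fetal bovine serum | Signal: GalScreen β-gal luminescence, detergent lysis, 60 min | Timing: 3 h attach, ≥90 h co-culture | Also added: Tulahuen C4 trypomastigotes, 5000/well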
* hit, by the source's call. Shown are actives, neighbours in structure and some others; about 4.8% of the full set was active somewhere.

CCCN1C(=O)/C(=C\C=C2/C=CN(CC)c3ccccc32)SC1=S was read as Jurkat NFkB inh 5.0, HSF1 inhib -1.8, GPR7 antag 21.2*, HSF-1 act -5.7, 697 NFkB inh -3.4 and T cruzi repl 39.4.
COc1ccc(-n2nc(C(=O)NCC(=O)N(C)Cc3ccccc3)c3ccccc3c2=O)cc1OC was read as Jurkat NFkB inh 16.8, HSF1 inhib -3.3, GPR7 antag -6.1, HSF-1 act 1.6, 697 NFkB inh 0.7 and T cruzi repl 4.1.
For CC(C)Cc1ccc(CN2CCCC(NC(=O)c3nn(C)c(=O)c4ccccc34)C2)cc1 (stereo not given) the results were Jurkat NFkB inh 13.5, HSF1 inhib -3.3, GPR7 antag -18.5, HSF-1 act -0.7, 697 NFkB inh 7.6 and T cruzi repl 60.4*.
`O=C(Nc1ccc(N2CCCC2)c(Cl)c1)c1cccs1` gave Jurkat NFkB inh -134.1, HSF1 inhib 57.3, GPR7 antag -5.0, HSF-1 act 82.2*, 697 NFkB inh -160.8 and T cruzi repl -1.7.
For Cc1ccc(-n2cc(CN3CCNC(=O)CC3)c(-c3cccc(C)c3)n2)cc1 the results were Jurkat NFkB inh 9.8, GPR7 antag 3.3, 697 NFkB inh 15.9 and T cruzi repl 24.8.
Cc1ccc(CNC(=O)c2ccc(-n3cccc3)cc2)cc1 was read as HSF1 inhib 3.6, GPR7 antag -4.9, HSF-1 act 33.5 and T cruzi repl -17.2.
Cc1ccc2c(c1)c(C)c(C)n2CC(O)Cn1nnc2ccccc21 (stereo not given) was read as Jurkat NFkB inh -67.1, HSF1 inhib -88.7*, GPR7 antag -5.9, HSF-1 act -91.1, 697 NFkB inh -87.8 and T cruzi repl -4.4.
Cc1ccc(N2CCN(C(=O)c3cn(CC4CCCCC4)nn3)C(C)C2)cc1 (stereo not given) was read as Jurkat NFkB inh -146.2, HSF1 inhib 52.5, GPR7 antag -18.1, HSF-1 act inconclusive, 697 NFkB inh -217.0 and T cruzi repl 27.5.
`Cc1[nH]c2ccccc2c1C(C[N+](=O)[O-])c1cccs1` (stereo not given) gave Jurkat NFkB inh -20.7, HSF1 inhib -74.7*, GPR7 antag -23.8, HSF-1 act -79.5, 697 NFkB inh -4.6 and T cruzi repl 26.4.
Screening O=C(CSc1nnc(-c2ccncc2)n1Cc1ccco1)N1c2ccccc2Sc2ccc(Cl)cc21 returned Jurkat NFkB inh -23.1, HSF1 inhib 63.1, GPR7 antag -13.4, HSF-1 act 69.8*, 697 NFkB inh -15.0 and T cruzi repl 50.1.
`Cn1cc(NC(=O)OCc2ccc(Cl)cc2)c(C(F)(F)F)n1` gave Jurkat NFkB inh 14.2, HSF1 inhib 38.1, GPR7 antag -11.1, HSF-1 act 56.3*, 697 NFkB inh -51.5 and T cruzi repl 13.8.
CCOC(=O)c1sc(NC(=O)Nc2ccc(F)cc2)nc1C was read as Jurkat NFkB inh -141.3, HSF1 inhib 8.5, GPR7 antag 3.2, HSF-1 act 32.3, 697 NFkB inh -136.9 and T cruzi repl 3.6.
Cc1ccccc1C(=O)NC(=S)Nc1ccc(Oc2ccc(Cl)cc2)cc1 was read as Jurkat NFkB inh -3.9, HSF1 inhib -3.0, GPR7 antag -2.2, HSF-1 act -12.2, 697 NFkB inh -18.4 and T cruzi repl 20.3.
O=C(O)c1cccc(NC(=S)N/N=C/c2cccnc2)c1 was read as Jurkat NFkB inh 9.6, HSF1 inhib -59.6*, GPR7 antag -15.9, HSF-1 act -62.1, 697 NFkB inh -3.0 and T cruzi repl -2.0.
For CC(C)(CN1CCN(c2ccccc2)CC1)NS(=O)(=O)c1ccccc1 the results were Jurkat NFkB inh -12.6, HSF1 inhib -2.6, GPR7 antag 0.5, HSF-1 act -3.1, 697 NFkB inh -6.2 and T cruzi repl 13.4.

High-throughput results (PubChem)
